Source: PubChem BioAssay
NLRP3 yeast inh: inhibitors of NALP3 inflammasome in yeast. AID 2825. 0.39% of 330,000 active. inhibition, % at 10 µM. Yeast reconstituted NLRP3/ASC/caspase-1, beta-gal luminescence, 24 h;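 active means inhibition of 50% or more; inactive means inhibition below 50%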
PolyA inhibitor: inhibitors of polyadenylation in S. cerevisiae; activity score, % at 12 µM; 0.02% of 300,000 active; S. cerevisiae SKY197-pL101 polyadenylation reporter, beta-gal luminescence; efflux-impaired pdr1/pdr3 knockout yeast; score 100 = 6 SD above DMSO;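 active means lowest replicate activity score at least 50, where 100 means six control SD above control mean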;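 further: yeast exposed to compound for 9 h at 30 °C; higher score means more reporter readthrough which indicates perturbed polyadenylation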
ALR inh: human ALR oxidase inhibition via reduced H2O2 | purified ALR, DTT oxidation, H2O2 HRP-luminol luminescence | inhibition, % (no concentration beside the values) | 3.8% of 290,000 active | AID 485317;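 active means mean replicate inhibition above about 79%, with every replicate also reaching it, limit read from the data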
Target sequence (P55789 whole entry, looked up): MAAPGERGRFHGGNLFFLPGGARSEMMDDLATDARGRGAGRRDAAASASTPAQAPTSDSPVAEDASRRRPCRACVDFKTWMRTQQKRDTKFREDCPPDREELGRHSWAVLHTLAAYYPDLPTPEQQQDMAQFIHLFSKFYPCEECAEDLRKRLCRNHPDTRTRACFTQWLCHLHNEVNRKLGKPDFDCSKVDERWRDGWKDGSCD
DSG3 Ab inh: human desmoglein-3 autoantibody binding inhibition; DSG3-coupled beads, scFv-anti-DSG3-GFP binding, flow cytometry; hits give low values; binding (percent of control), % at 10 µM; 0.48% of 310,000 active;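 active means binding more than 3 SD below its plate's average and above zero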;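 further: hits lower antibody fragment binding to DSG3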
NALP1 yeast inh: NALP1 inhibition; 0.61% of 280,000 active; S. cerevisiae NALP1/ASC/caspase-1 growth, X-gal OD620, 72 h; inhibition, % at 10 µM; in the data active means inhibition mostly above about 24%, no sharp cut-off; inactive means mostly below about 32%
Arrestin-AP2 inh: blocks beta-arrestin peptide binding to AP2 adaptin. FITC-arrestin peptide / GST-AP2 beads, flow cytometry; AP2 beta2 appendage carries R879A mutation. inhibition, % at 10 µM. 0.31% of 340,000 active. AID 504490;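 active means inhibition above a set limit, near 3 SD of compounds lacking own fluorescence, cut at about 54% in these data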
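Material – GST-tagged AP2 beta2-adaptin appendage (R879A) on 4 µm glutathione beads · Probe or stimulus – fluorescein-tagged arrestin peptide at 50 nM final · Timing – 12 min plus 1 h, RT · Detection – bead flow cytometry, FITC channel · Read-out basis – inhibition as reduced fluorescein signal on beads, percent · Medium – PBS plus Tween 20 (0.05%) and BSA (0.1%)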
Numbers stand for hits; . = inactive; ? = inconclusive; / = no result given. In the library only some 4.6% were active in any assay of this set; here they are far more common.

SMILES	NLRP3 yeast inh	PolyA inhibitor	ALR inh	DSG3 Ab inh	NALP1 yeast inh	Arrestin-AP2 inh
Cc1ccc(S(=O)(=O)CCC(=O)Nc2ccccc2N2CCCC2)cc1	.	/	98.5	.	/	.
Oc1ccc(N2CCN(C(c3cccs3)c3nnnn3CCc3ccccc3)CC2)cc1 (stereo unspecified)	.	.	96	.	.	.
COC1=Nc2ccccc2/C=C\c2ccccc21	/	/	/	.	/	/
C[C@H](CO)N1C[C@H](C)[C@@H](CN(C)Cc2ccc(C(=O)Nc3ccccc3N)cc2)Oc2c(NC(=O)C3CCCCC3)cccc2C1=O	.	/	.	.	/	.
CCCc1nc(SCC(=O)c2ccc(OC)cc2)c2ccccc2n1	.	.	90	.	.	.
CN(C)c1ccc(N2C(=O)CSC2=S)cc1	.	.	.	.	.	.
O=C(NCc1ccco1)C1CCCN(S(=O)(=O)c2cccc3nsnc23)C1 (stereo unspecified)	.	.	.	.	.	.
COc1ccc(-n2ccnc2SCC(=O)c2c(N)n(C3CC3)c(=O)[nH]c2=O)cc1	/	/	/	.	/	/
COc1cc(/C=C/C(=O)OCC(=O)Nc2ccc3[nH]c(=O)[nH]c3c2)ccc1OC(F)F	/	/	/	.	/	/
CCOc1ccc(Cn2c(C)nc([N+](=O)[O-])c2SCC(O)CCl)cc1[N+](=O)[O-] (stereo unspecified)	.	.	.	.	.	.
Cc1cccc(NC(=O)CSc2nccn2C)c1	.	.	99.6	.	/	.
CCC(C)(C)NC(=O)C(c1cccc(OC)c1OC)N(CCOC)C(=O)CCC(=O)Nc1cc(C)on1 (stereo unspecified)	.	.	.	.	.	.
COc1ccc(CCC(=O)NCCS(=O)(=O)N2CCN(c3ccc(OC)cc3)CC2)cc1	.	.	.	/	.	.
CC(=O)Nc1ccc(S(=O)(=O)N2CCC(c3nnc(-c4ccc(C)cc4)o3)CC2)cc1	.	.	.	.	.	.
COCCCN(CCNC(=O)c1ccc(NC2=NC3CS(=O)(=O)CC3S2)cc1)Cc1ccco1 (stereo unspecified)	.	.	.	.	.	.
COc1ccc(C(=O)C(/C=N/O)=N/Nc2ccc(F)cc2)cc1	.	.	.	.	20	.
CN(c1cccc(Cl)c1)S(=O)(=O)c1cccc(C(=O)NC2=NCCS2)c1	.	.	98	/	.	.
Cc1nc(-c2cccc(S(=O)(=O)N3CC(C)OC(C)C3)c2)cs1 (stereo unspecified)	.	.	98	.	.	.
CC(C(=O)NC1(C#N)CCCCC1)N(C)CC(=O)Nc1ccc(Cl)c(Cl)c1 (stereo unspecified)	.	/	.	/	/	.
CC(C)c1ccc(O)c(NC(=S)NC(=O)c2ccc3c(c2)OCO3)c1	.	.	?	.	.	.
CC(=O)Nc1ccccc1O	.	.	/	.	.	.
Cc1ccc(S(=O)(=O)c2nc(-c3ccccc3)oc2N2CCC(C(N)=O)CC2)cc1	.	.	.	/	34	.
COc1cc(-c2nc3cnccn3c2Nc2ccc(C)cc2)ccc1O	.	.	99	.	.	.
CCC(=O)/C=C1/Sc2ccc(OC)cc2N1CCO	.	.	.	.	.	.
CC1CCN(c2nc(-c3cccnc3)nc3scc(-c4ccccc4)c23)CC1	.	.	.	.	.	.
SMILES	NLRP3 yeast inh	PolyA inhibitor	ALR inh	DSG3 Ab inh	NALP1 yeast inh	Arrestin-AP2 inh
COC(=O)CN1C(=O)C(O)(CC(=O)c2ccc(C)cc2)c2cc(Br)ccc21 (stereo unspecified)	.	.	.	.	.	.
CCCN(C(=O)c1cc(-c2ccco2)nc2ccccc12)c1c(N)n(Cc2ccccc2)c(=O)[nH]c1=O	.	.	.	87	/	.
O=C(CSCCO)Nc1cccc(C(F)(F)F)c1	.	.	.	.	.	.
COc1cccc(C2Nc3ccccc3NC3=C2C(=O)CC(C)(C)C3)c1OC (stereo unspecified)	.	.	99	.	.	.
O=C(c1ccc2c(c1)N(Cc1ccccc1)CCS2)N1CCOCC1	.	.	99	.	.	.
CCOC(=O)C(Cc1ccccc1)C(=O)Nc1ccc(N(CC)CC)cc1 (stereo unspecified)	.	.	99	.	.	.
Cc1cc(=O)n(CCc2ccccc2)c(O)c1C#N	.	.	.	.	.	.
COC(=O)C1CCN(C(=O)CN2C(=O)NC(CC(C)C)C2=O)CC1 (stereo unspecified)	.	/	/	?	/	.
COc1ccc(-n2c(SCC(=O)Nc3ccccc3OC)nc(O)cc2=O)cc1	.	.	.	/	/	.
CCOc1ccc(N(CC(=O)NCCSCc2ccco2)S(=O)(=O)c2ccc(C)cc2)cc1	.	.	.	81	.	.
Cc1ccc2cc3c(NS(=O)(=O)c4cccc5nonc45)nn(CC(C)C)c3nc2c1	.	.	98	.	.	.
Cc1noc2c1C(c1ccc(N(C)C)cc1)C1=C(CC(C)(C)CC1=O)N2 (stereo unspecified)	.	.	98.4	.	.	.
CC(=O)c1c(C)[nH]c(C(=O)OCC(=O)c2c[nH]c3ccccc23)c1C	.	/	.	.	/	.
CCC(c1nnnn1Cc1ccccc1)N1CCN(C(=O)c2ccco2)CC1 (stereo unspecified)	.	.	.	/	34	.
O=C(NCCc1ccccc1)C1CCC(=O)N(CCCN2CCCC2=O)C1 (stereo unspecified)	.	.	.	.	.	.
COc1ccc(NC(=O)CN(C)C(=O)CSc2nc3ccccc3s2)cc1	.	.	98	.	/	.
O=C(Nc1ccc(F)c(Cl)c1)Nn1cnnc1	.	.	.	/	.	.
C[C@@H]1CCCCO[C@H](CN(C)Cc2ccc(C(=O)O)cc2)[C@H](C)CN([C@@H](C)CO)C(=O)c2cc(NC(=O)Nc3ccc(C(F)(F)F)cc3)ccc2O1	/	/	/	.	/	/
O=[N+]([O-])c1ccc(CSc2nc3ccccc3[nH]2)cc1	.	.	/	.	.	.
Cc1ccc(C2c3[nH]c4ccccc4c3C[C@H]3C(=O)N(c4ccccc4C(=O)N4CCC[C@@H]4C(=O)O)C(=O)N23)cc1 (stereo partly specified)	.	.	98	.	.	.
COCC(=O)Nc1nc2ccccc2s1	.	.	.	/	.	.
CC(NC(=O)CSc1ncn[nH]1)c1ccc(Cl)cc1Cl (stereo unspecified)	.	.	/	.	.	.
COCCCN1C(=O)C(CC(=O)NCC2CCCCC2)CC(C(=O)N2CCOCC2)=C1C (stereo unspecified)	/	/	/	.	/	/
CN(C)c1ccc(/C=C/C(=O)c2cccnc2)cc1	.	.	99	.	/	.
O=C(N1CCOCC1)N1c2ccccc2Sc2ccccc21	.	.	99	.	.	.
SMILES	NLRP3 yeast inh	PolyA inhibitor	ALR inh	DSG3 Ab inh	NALP1 yeast inh	Arrestin-AP2 inh
CC(C)(C)Cc1c(-c2ccc(F)cc2)nc2ccc(Br)cn12	/	/	/	.	/	/
O=C(c1ccccc1-c1ncc[nH]1)N1CCCC(Nc2ccc(F)cc2)C1 (stereo unspecified)	.	.	98.5	.	.	.
CCN(CC)CCCNC(=O)c1ccc2c3n(nc2c1)-c1ccc(Cl)cc1CO3	.	.	99.2	.	/	.
CCOc1cc(/C=C2/C(=O)NN(c3cccc(Cl)c3)C2=O)ccc1O	.	.	98	.	.	.
O=S1(=O)N=C(N(CCO)/N=C/c2ccncc2)c2ccccc21	.	.	.	.	.	.
Cc1ccc(CS(=O)Cc2ccc(C(=O)N3CCN(c4ccc(F)cc4)CC3)o2)cc1 (stereo unspecified)	.	.	.	.	.	.
